These results are taken from ChEMBL document CHEMBL1926675, “Thio- and aminocaffeine analogues as inhibitors of human monoamine oxidase” (Bioorg Med Chem, 2011).

One data set is filed under the species Homo sapiens. The data set can be described thus: Selectivity ratio, ratio of IC50 for human recombinant MAOA to IC50 for human recombinant MAOB. An outline of the steps: (§1)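 Enzyme: insect-cell microsomal recombinant human MAO-A or -B (0.0075 mg/mL) in 100 mM potassium phosphate, pH 7.4, isotonic with KCl. Kynuramine 45 µM (MAO-A) or 30 µM (MAO-B), inhibitor 0–100 µM, 37 °C, 20 min. Reaction stopped with 2 N NaOH. 4-Hydroxyquinoline fluorescence read at ex 310/em 400 nm against a calibration curve. IC50 taken from one-site fits of six concentrations, in triplicate. Selectivity = IC50(MAO-A)/IC50(MAO-B).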

Data set [1] has as its target T1, Amine oxidase [flavin-containing] A (Homo sapiens, UniProt P21397).
T1 sequence (P21397 whole entry): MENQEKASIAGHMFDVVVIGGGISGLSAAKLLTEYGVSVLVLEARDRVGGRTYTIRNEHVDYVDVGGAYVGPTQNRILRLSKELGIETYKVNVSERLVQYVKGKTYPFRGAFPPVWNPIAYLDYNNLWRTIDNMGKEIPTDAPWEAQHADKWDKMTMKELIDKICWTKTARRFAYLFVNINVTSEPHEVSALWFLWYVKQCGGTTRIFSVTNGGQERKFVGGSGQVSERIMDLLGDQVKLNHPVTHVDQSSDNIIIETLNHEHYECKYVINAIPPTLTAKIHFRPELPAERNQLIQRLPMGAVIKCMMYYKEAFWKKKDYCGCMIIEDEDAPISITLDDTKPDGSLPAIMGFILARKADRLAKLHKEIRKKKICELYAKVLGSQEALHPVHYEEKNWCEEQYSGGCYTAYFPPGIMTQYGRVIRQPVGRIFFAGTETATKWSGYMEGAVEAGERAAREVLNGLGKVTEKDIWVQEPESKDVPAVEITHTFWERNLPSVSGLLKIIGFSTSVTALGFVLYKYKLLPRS
Nature of the data set: Inhibition of human recombinant MAOA using kynuramine as substrate by fluorescence assay. In short, it runs like this:
as §1

Data set [2] concerns the target T2, Amine oxidase [flavin-containing] B (Homo sapiens, UniProt P27338).
T2 sequence (P27338 whole entry): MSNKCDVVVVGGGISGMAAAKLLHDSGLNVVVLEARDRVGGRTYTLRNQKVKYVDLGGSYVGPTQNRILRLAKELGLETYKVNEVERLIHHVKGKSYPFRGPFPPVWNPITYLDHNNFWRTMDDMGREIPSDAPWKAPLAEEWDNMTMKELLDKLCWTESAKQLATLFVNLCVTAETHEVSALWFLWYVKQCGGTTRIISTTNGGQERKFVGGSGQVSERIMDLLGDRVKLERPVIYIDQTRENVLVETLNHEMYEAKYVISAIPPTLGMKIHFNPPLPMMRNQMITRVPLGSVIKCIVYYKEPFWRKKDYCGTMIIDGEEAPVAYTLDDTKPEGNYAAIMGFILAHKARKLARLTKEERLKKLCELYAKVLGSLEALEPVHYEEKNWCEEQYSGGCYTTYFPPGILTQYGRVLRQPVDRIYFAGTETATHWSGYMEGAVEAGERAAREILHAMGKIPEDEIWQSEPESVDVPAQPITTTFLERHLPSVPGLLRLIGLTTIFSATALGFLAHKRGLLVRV
Nature of the data set: Inhibition of human recombinant MAOB using kynuramine as substrate by fluorescence assay. In short, it runs like this: as §1

The target in data set [3] is T1, Amine oxidase [flavin-containing] A. Nature of the data set: Inhibition of human recombinant MAOA at 100 uM using kynuramine as substrate by fluorescence assay. An outline of the steps:
as §1

Data set [4] concerns the target T2, Amine oxidase [flavin-containing] B. Nature of the data set: Inhibition of human recombinant MAOB at 100 uM using kynuramine as substrate by fluorescence assay. An outline of the steps:
as §1

Data set [5] has as its target T1, Amine oxidase [flavin-containing] A. Nature of the data set: Time dependent inhibition of human recombinant MAOA using kynuramine as substrate at 5.22 uM by fluorescence assay. In short, it runs like this:
(§2)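 Recombinant human MAO-A or -B (0.015–0.03 mg/mL) was preheated at 37 °C for 60 min in total and preincubated with inhibitor at about 2× its IC50 for 0, 15, 30 or 60 min in pH 7.4 potassium phosphate. Mixtures were diluted 2-fold with kynuramine (45 µM MAO-A, 30 µM MAO-B) and incubated 15 min at 37 °C. Residual 4-hydroxyquinoline formation was read by fluorescence.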

The target is the same in data set [6]. The data set can be described thus: Inhibition of human recombinant MAOA using kynuramine as substrate at 5.22 uM after 60 mins by fluorescence assay. To be noted: 1 h. An outline of the steps:
as §2

For data set [7] the target is unchanged. Nature of the data set: Reversible Inhibition of human recombinant MAOA using kynuramine as substrate at 2 times IC50 up to 60 mins. To be noted: 1 h. An outline of the steps: as §2
Data set [8] has as its target T2, Amine oxidase [flavin-containing] B. Nature of the data set: Reversible Inhibition of human recombinant MAOB using kynuramine as substrate at 2 times IC50 up to 60 mins. The note with it: 1 h. In short, it runs like this:
as §2

For data set [9] the target is unchanged. Nature of the data set: Time dependent inhibition of human recombinant MAOB using kynuramine as substrate at 0.32 uM by fluorescence assay. An outline of the steps: as §2
The target is the same in data set [10]. The data set can be described thus: Competitive inhibition of human recombinant MAOB using kynuramine as substrate at 0.04 to 0.16 uM by Lineweaver burk plot analysis. An outline of the steps: (§3)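 Insect-cell microsomal recombinant human MAO-A or -B, 0.015 mg/mL, in potassium phosphate buffer (100 mM, pH 7.4, isotonic with KCl). Initial rates were measured with four kynuramine concentrations (15–90 µM), without inhibitor and with three inhibitor levels (MAO-A 1.31–5.22 µM; MAO-B 0.04–0.16 µM). Lineweaver–Burk plots were fitted by linear regression.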

Data set [11] addresses T1, Amine oxidase [flavin-containing] A. Nature of the data set: Competitive inhibition of human recombinant MAOA using kynuramine as substrate at 1.31 to 5.22 uM by Lineweaver burk plot analysis. An outline of the steps: as §3
The target in data set [12] is T2, Amine oxidase [flavin-containing] B. Nature of the data set: Inhibition of human recombinant MAOB using kynuramine as substrate at 0.32 uM after 60 mins by fluorescence assay. To be noted: 1 h. In short, it runs like this:
as §2

The target is the same in data set [13]. Nature of the data set: Time dependent inhibition of human recombinant MAOB using kynuramine as substrate at 5.94 uM by fluorescence assay. An outline of the steps:
as §2

Data set [14] has the same target. The data set can be described thus: Inhibition of human recombinant MAOB using kynuramine as substrate at 5.94 uM after 60 mins by fluorescence assay. The note with it: 1 h. An outline of the steps: as §2
Data set [15] concerns the target T1, Amine oxidase [flavin-containing] A. The data set can be described thus: Inhibition of human recombinant MAOA using kynuramine as substrate at 11.56 uM after 60 mins by fluorescence assay. To be noted: 1 h. An outline of the steps:
as §2

For data set [16] the target is unchanged. Nature of the data set: Time dependent inhibition of human recombinant MAOA using kynuramine as substrate at 11.56 uM by fluorescence assay. An outline of the steps: as §2

Take `Cn1c(=O)c2c(nc(SCc3ccc(F)cc3)n2C)n(C)c1=O`: the Ratio IC50 in the data set listed under Homo sapiens is 13.8. Besides, the values for the IC50 in data set [1] and in [2] were 4.8 µM and 0.348 µM, respectively.
In the same order, the values of `Cn1c(=O)c2c(nc(NCCc3ccccc3)n2C)n(C)c1=O` are 2.6, 45.2 µM and 17.6 µM.
On to `Cn1c(=O)c2c(nc(NCc3ccccc3)n2C)n(C)c1=O`, for which the 50% inhibitory concentration (IC50) result in [3] and in data set [4] was “Not Active” throughout.
`Cn1c(=O)c2c(nc(Sc3ccc4ccccc4c3)n2C)n(C)c1=O`: the Ratio IC50 in the data set filed under Homo sapiens was 1. Further, the IC50 in [1] and in [2] was 3.6 µM in each case.
Consider `Cn1c(=O)c2c(nc(NCCCCc3ccccc3)n2C)n(C)c1=O`, for which the Ratio IC50 in the data set filed under Homo sapiens is 3.2. Also, the IC50 was determined as 30.9 µM in data set [1] and 9.6 µM in [2].
As for `Cn1c(=O)c2c(nc(SCc3ccc(Br)cc3)n2C)n(C)c1=O`, the TDI result in data set [5] and in data set [9] was “Not Active” in each case. Also, the Ratio IC50 in the data set filed under Homo sapiens came out at 15.7. For the same compound, the “inhibition (INH)” value in data set [6] was “Not Active”; in data set [7], “Active”; in data set [8], “Active”; in [10] it was “Active”; in [11] it was “Active”; in data set [12] it was “Not Active”. Further, the figures for the half-inhibitory concentration (IC50) in [1] and in data set [2] were 2.62 µM and 0.167 µM, respectively.
In the case of `Cn1c(=O)c2c(nc(NCCCc3ccccc3)n2C)n(C)c1=O`, the IC50 entry in data set [3] and in data set [4] was “Not Active” in each case.
With `Cn1c(=O)c2c(nc(SCCc3ccccc3)n2C)n(C)c1=O`, the Ratio IC50 in the data set listed under Homo sapiens came out at 91.9. The IC50 was determined as 20.5 µM in [1] and 0.223 µM in data set [2].
In the case of `CN(CCCCc1ccccc1)c1nc2c(c(=O)n(C)c(=O)n2C)n1C`, the Ratio IC50 in the data set listed under Homo sapiens was 12.7. In addition, the TDI entry in data set [13] is listed as “Not Active”. For the same compound, the IC50 in data set [1] came to 37.7 µM; in [2], 2.97 µM. Moreover, the “inhibition (INH)” value in data set [14] is “Not Active”; in data set [8], “Active”.
Regarding `Cn1c(=O)c2c(nc(SC3CCCCC3)n2C)n(C)c1=O`, in the data set listed under Homo sapiens, the Ratio IC50 was found to be 1.9. Also, the IC50 was found to be 24.4 µM in [1] and 13.1 µM in data set [2].
The corresponding values for `Cn1c(=O)c2c(nc(Sc3ccccc3)n2C)n(C)c1=O` are 1.7, 56.4 µM and 33.2 µM.
For the compound `Cn1c(=O)c2c(nc(SCCOc3ccccc3)n2C)n(C)c1=O`, in the data set filed under Homo sapiens, the Ratio IC50 is 46.7. The IC50 in data set [1] is 15.5 µM; in data set [2], 0.332 µM.
Regarding `Cn1c(=O)c2c(nc(NC3CCCC3)n2C)n(C)c1=O`, the IC50 entry in data set [3] and in data set [4] was “Not Active” in each case.
Regarding `CN(CCc1ccccc1)c1nc2c(c(=O)n(C)c(=O)n2C)n1C`, in the data set listed under Homo sapiens, the Ratio IC50 stood at 6.4. The half-maximal inhibitory concentration (IC50) is 107 µM in data set [1] and 16.8 µM in [2].
For `Cn1c(=O)c2c(nc(SCc3ccc(Cl)cc3)n2C)n(C)c1=O`, the Ratio IC50 in the data set listed under Homo sapiens was 14.4. The IC50 in [1] came to 2.77 µM; in data set [2], 0.192 µM.
Regarding `Cn1c(=O)c2c(nc(Nc3ccccc3)n2C)n(C)c1=O`, the concentration for half-maximal inhibition (IC50) entry in data set [3] and in data set [4] was “Not Active” each time.
With `Cn1c(=O)c2c(nc(SCc3ccccc3)n2C)n(C)c1=O`, the Ratio IC50 in the data set filed under Homo sapiens came to 4.4. The 50% inhibitory concentration (IC50) in data set [1] is 8.22 µM; in data set [2], 1.86 µM.
Turning to `Cn1c(=O)c2c(nc(NCCc3cccc(Cl)c3)n2C)n(C)c1=O`, the Ratio IC50 in the data set filed under Homo sapiens is 0.2. For the same compound, the “inhibition (INH)” value in [15] is on record as “Not Active”; in [7] it was “Active”. For the same compound, the half-inhibitory concentration (IC50) came to 5.78 µM in data set [1] and 24.4 µM in data set [2]. Besides, in data set [16], the TDI result is given as “Not Active”.
Regarding `Cn1c(=O)c2c(nc(SC3CCCC3)n2C)n(C)c1=O`, the Ratio IC50 in the data set filed under Homo sapiens is 0.4. Moreover, the half-maximal inhibitory concentration (IC50) was found to be 9.4 µM in [1] and 20.9 µM in data set [2].
`Cn1c(=O)c2c(nc(NCCc3ccccn3)n2C)n(C)c1=O`: the half-maximal inhibitory concentration (IC50) result in [3] was “Not Active”; in data set [2], 19.4 µM.
As for `CC(C)CCSc1nc2c(c(=O)n(C)c(=O)n2C)n1C`, the Ratio IC50 in the data set filed under Homo sapiens stood at 5.8. Further, the values for the half-maximal inhibitory concentration (IC50) in [1] and in data set [2] were 15.2 µM and 2.62 µM, respectively.
As for `COc1ccc(CSc2nc3c(c(=O)n(C)c(=O)n3C)n2C)cc1`, the IC50 entry in [3] and in data set [4] was “Not Active” throughout.
